Assay results: ChEMBL document CHEMBL3425481, “Design, synthesis and anticancer activity of matrine-1H-1,2,3-triazole-chalcone conjugates” (Bioorg Med Chem Lett, 2015)

Legend:
[1] = Antiproliferative activity against mouse NIH/3T3 cells assessed as inhibition of cell proliferation incubated for 48 hrs by CCK8 assay; type: cell-based; settings: NIH3T3, 48 h
In short: (§1)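 Human A549 lung, Hela cervical, Bel-7402 hepatocellular and MCF-7 breast cancer cells, plus mouse embryo fibroblast NIH3T3, tested for anti-proliferative activity by CCK-8 assay. For the matrine combination tests, the chalcone and matrine were used at a 1:1 molar ratio; values given as IC50.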

A549 [2] = assay: Antiproliferative activity against human A549 cells assessed as inhibition of cell proliferation incubated for 48 hrs by CCK8 assay; type: functional, cell-based; settings: A549, 48 h; in short: as §1
HeLa = assay: Antiproliferative activity against human HeLa cells assessed as inhibition of cell proliferation incubated for 48 hrs by CCK8 assay; type: functional, cell-based; in short: as §1
MCF7 = assay: Antiproliferative activity against human MCF7 cells assessed as inhibition of cell proliferation incubated for 48 hrs by CCK8 assay; type: functional, cell-based; settings: MCF7, 48 h; in short: as §1
A549 [3] = assay: Induction of apoptosis in human A549 cells incubated for 24 hrs by Annexin V-FITC/propidium iodide double staining based flow cytometry; type: functional, cell-based
A549 [4] = assay: Induction of apoptosis in human A549 cells assessed as viable cells level at 0.5 times antiproliferative IC50 incubated for 24 hrs by Annexin V-FITC/propidium iodide double staining based flow cytometry (reference value: 99.7%); type: functional
A549 [5] = assay: Induction of apoptosis in human A549 cells assessed as early apoptosis cells level at 0.5 times antiproliferative IC50 incubated for 24 hrs by Annexin V-FITC/propidium iodide double staining based flow cytometry (reference value: 0.116%); type: functional
A549 [6] = assay: Induction of apoptosis in human A549 cells assessed as late apoptosis cells level at 0.5 times antiproliferative IC50 incubated for 24 hrs by Annexin V-FITC/propidium iodide double staining based flow cytometry (reference value: 0.127%); type: functional
A549 [7] = assay: Induction of apoptosis in human A549 cells assessed as necrosis cells level at 0.5 times antiproliferative IC50 incubated for 24 hrs by Annexin V-FITC/propidium iodide double staining based flow cytometry (reference value: 0.042%); type: functional
A549 [8] = assay: Induction of apoptosis in human A549 cells assessed as viable cells level at IC50 incubated for 24 hrs by Annexin V-FITC/propidium iodide double staining based flow cytometry (reference value: 99.7%); type: functional
A549 [9] = assay: Induction of apoptosis in human A549 cells assessed as early apoptosis cells level at IC50 incubated for 24 hrs by Annexin V-FITC/propidium iodide double staining based flow cytometry (reference value: 0.116%); type: functional
A549 [10] = assay: Induction of apoptosis in human A549 cells assessed as late apoptosis cells level at IC50 incubated for 24 hrs by Annexin V-FITC/propidium iodide double staining based flow cytometry (reference value: 0.127%); type: functional
A549 [11] = assay: Induction of apoptosis in human A549 cells assessed as necrosis cells level at IC50 incubated for 24 hrs by Annexin V-FITC/propidium iodide double staining based flow cytometry (reference value: 0.042%); type: functional
A549 [12] = assay: Induction of apoptosis in human A549 cells assessed as viable cells level at 2 times antiproliferative IC50 incubated for 24 hrs by Annexin V-FITC/propidium iodide double staining based flow cytometry (reference value: 99.7%); type: functional
A549 [13] = assay: Induction of apoptosis in human A549 cells assessed as early apoptosis cells level at 2 times antiproliferative IC50 incubated for 24 hrs by Annexin V-FITC/propidium iodide double staining based flow cytometry (reference value: 0.116%); type: functional
A549 [14] = assay: Antitumor activity against human A549 cells xenografted in Balb/ca-nu mouse assessed as tumor growth inhibition at 2.5 mg/kg, iv dosed every 3 days for total of 7 dosing rounds measured on day 14 after treatment; type: functional; settings: read-out: TGI
In short: (§2)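 A549 xenograft in mice, dosed by tail vein injection every 3 days; vehicle saline plus 0.2% Tween 80. n = 8 per treatment group, 6 in the vehicle group. Mean ± SE.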

A549 [15] = assay: Antitumor activity against human A549 cells xenografted in Balb/ca-nu mouse assessed as tumor growth inhibition at 2.5 mg/kg, iv dosed every 3 days for total of 7 dosing rounds measured on day 16 after treatment; type: functional; settings: read-out: TGI; in short: as §2
A549 [16] = assay: Antitumor activity against human A549 cells xenografted in Balb/ca-nu mouse assessed as tumor growth inhibition at 2.5 mg/kg, iv dosed every 3 days for total of 7 dosing rounds measured on day 18 after treatment; type: functional; settings: read-out: TGI; in short: as §2
A549 [17] = assay: Antitumor activity against human A549 cells xenografted in Balb/ca-nu mouse assessed as tumor growth inhibition at 2.5 mg/kg, iv dosed every 3 days for total of 7 dosing rounds measured on day 20 after treatment; type: functional; settings: read-out: TGI; in short: as §2
A549 [18] = assay: Antitumor activity against human A549 cells xenografted in Balb/ca-nu mouse assessed as tumor growth inhibition at 5 mg/kg, iv dosed every 3 days for total of 7 dosing rounds measured on day 10 after treatment; type: functional; settings: read-out: TGI; in short: as §2
A549 [19] = assay: Antitumor activity against human A549 cells xenografted in Balb/ca-nu mouse assessed as tumor growth inhibition at 5 mg/kg, iv dosed every 3 days for total of 7 dosing rounds measured on day 12 after treatment; type: functional; settings: read-out: TGI; in short: as §2
A549 [20] = assay: Antitumor activity against human A549 cells xenografted in Balb/ca-nu mouse assessed as tumor growth inhibition at 5 mg/kg, iv dosed every 3 days for total of 7 dosing rounds measured on day 14 after treatment; type: functional; settings: read-out: TGI; in short: as §2
A549 [21] = assay: Antitumor activity against human A549 cells xenografted in Balb/ca-nu mouse assessed as tumor growth inhibition at 5 mg/kg, iv dosed every 3 days for total of 7 dosing rounds measured on day 16 after treatment; type: functional; settings: read-out: TGI; in short: as §2
A549 [22] = assay: Antitumor activity against human A549 cells xenografted in Balb/ca-nu mouse assessed as tumor growth inhibition at 5 mg/kg, iv dosed every 3 days for total of 7 dosing rounds measured on day 20 after treatment; type: functional; settings: read-out: TGI; in short: as §2
A549 [23] = assay: Antitumor activity against human A549 cells xenografted in Balb/ca-nu mouse assessed as tumor growth inhibition at 10 mg/kg, iv dosed every 3 days for total of 7 dosing rounds measured on day 10 after treatment; type: functional; settings: read-out: TGI; in short: as §2
A549 [24] = assay: Antitumor activity against human A549 cells xenografted in Balb/ca-nu mouse assessed as tumor growth inhibition at 10 mg/kg, iv dosed every 3 days for total of 7 dosing rounds measured on day 12 after treatment; type: functional; settings: read-out: TGI; in short: as §2
A549 [25] = assay: Antitumor activity against human A549 cells xenografted in Balb/ca-nu mouse assessed as tumor growth inhibition at 10 mg/kg, iv dosed every 3 days for total of 7 dosing rounds measured on day 14 after treatment; type: functional; settings: read-out: TGI; in short: as §2
A549 [26] = assay: Antitumor activity against human A549 cells xenografted in Balb/ca-nu mouse assessed as tumor growth inhibition at 10 mg/kg, iv dosed every 3 days for total of 7 dosing rounds measured on day 16 after treatment; type: functional; settings: read-out: TGI; in short: as §2
A549 [27] = assay: Antitumor activity against human A549 cells xenografted in Balb/ca-nu mouse assessed as tumor growth inhibition at 10 mg/kg, iv dosed every 3 days for total of 7 dosing rounds measured on day 18 after treatment; type: functional; settings: read-out: TGI; in short: as §2
Mus musculus = assay: Toxicity in human A549 cells xenografted Balb/ca-nu mouse assessed as effect on body weight at 2.5 to 10 mg/kg, iv dosed every 3 days for total of 7 dosing rounds measured on day 10 to day 20 after treatment; type: organism-based; parameters: dose 2.5-10 mg/kg, route intravenous; settings: in vivo, 72 h; in short: as §2
A549 [28] = assay: Antitumor activity against human A549 cells xenografted in Balb/ca-nu mouse assessed as tumor growth inhibition at 2.5 to 10 mg/kg, iv dosed every 3 days for total of 7 dosing rounds measured after 20 days post dose; type: functional, organism-based; in short: as §2

O=C(/C=C/c1cccc(Cl)c1)c1ccc(OCc2cn([C@H]3CC(=O)N4C[C@@H]5CCCN6CCC[C@@H]([C@H]56)[C@H]4C3)nn2)cc1O
IC50 [1]: 39.2 µM | IC50 (A549 [2]): 5.01 µM | IC50 (HeLa): 7.31 µM | IC50 (MCF7): 6.25 µM | Activity (A549 [3]): Dose-dependent effect | Activity (A549 [4]): 57.9% | Activity (A549 [5]): 19.8% | Activity (A549 [6]): 16.3% | Activity (A549 [7]): 5.99% | Activity (A549 [8]): 47.7% | Activity (A549 [9]): 31.1% | Activity (A549 [10]): 16.2% | Activity (A549 [11]): 4.95% | Activity (A549 [12]): 30.1% | Activity (A549 [13]): 34.2% | inhibition in vivo at 2.5 mg/kg (A549 [14]): 23.3% | inhibition in vivo at 2.5 mg/kg (A549 [15]): 33.2% | inhibition in vivo at 2.5 mg/kg (A549 [16]): 38.8% | inhibition in vivo at 2.5 mg/kg (A549 [17]): 43.9% | inhibition in vivo at 5 mg/kg (A549 [18]): 29% | inhibition in vivo at 5 mg/kg (A549 [19]): 34.8% | inhibition in vivo at 5 mg/kg (A549 [20]): 45.9% | inhibition in vivo at 5 mg/kg (A549 [21]): 54.9% | inhibition in vivo at 5 mg/kg (A549 [22]): 64.8% | inhibition in vivo at 10 mg/kg (A549 [23]): 60.5% | inhibition in vivo at 10 mg/kg (A549 [24]): 70.9% | inhibition in vivo at 10 mg/kg (A549 [25]): 78.8% | inhibition in vivo at 10 mg/kg (A549 [26]): 83.7% | inhibition in vivo at 10 mg/kg (A549 [27]): 86.9% | Activity (Mus musculus): Non-toxic | TGI (A549 [28]): Dose-dependent effect
